Assay results as given in ChEMBL document CHEMBL1148816, “Heterotricyclic himbacine analogs as potent, orally active thrombin receptor (protease activated receptor-1) antagonists” (J Med Chem, 2007).
Calls of active or inactive are those of the source. The rule behind the calls is not given here.

How the values were obtained:
[1] = target: T1, Proteinase-activated receptor 1 (Homo sapiens, UniProt P25116); test: (§1) Displacement of [3H]haTRAP from PAR1 in human platelet membrane; type: cell membranes
T1 sequence (P25116 whole entry): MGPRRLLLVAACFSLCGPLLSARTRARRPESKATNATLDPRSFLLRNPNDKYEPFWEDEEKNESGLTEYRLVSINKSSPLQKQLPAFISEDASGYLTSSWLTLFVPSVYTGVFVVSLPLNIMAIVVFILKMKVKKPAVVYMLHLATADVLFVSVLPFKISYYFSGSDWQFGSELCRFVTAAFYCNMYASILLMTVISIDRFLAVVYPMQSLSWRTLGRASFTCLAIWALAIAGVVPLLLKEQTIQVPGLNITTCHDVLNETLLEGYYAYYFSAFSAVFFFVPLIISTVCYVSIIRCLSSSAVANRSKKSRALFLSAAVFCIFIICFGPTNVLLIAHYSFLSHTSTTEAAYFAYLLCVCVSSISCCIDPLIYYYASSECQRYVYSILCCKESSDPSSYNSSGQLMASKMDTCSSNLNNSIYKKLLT
Method in brief: (§2)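 Membranes from human platelets as the PAR-1 source, with tritiated high-affinity thrombin receptor activating peptide ([3H]haTRAP) as radioligand; IC50 reported ± SEM, n = 2.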

[2] = AUC (0 to 6 hrs) in rat at 10 mg/kg, po; type: ADME, organism-based; set-up: time < 6 hr, dose 10 mg/kg, route oral; details: plasma
Method in brief: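 Rats given a single 10 mg/kg oral dose in 0.4% methylcellulose; plasma levels followed for 6 h and exposure reported as AUC from 0 to 6 h in ng·hr/mL.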

Cynomolgus monkey [3] = test: Ex vivo inhibition of haTRAP-induced platelet aggregation in cynomolgus monkey at 3 mg/kg, po after 6 hrs; type: functional; details: Macaca fascicularis
Method in brief: (§3)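 Conscious, chaired cynomolgus monkeys dosed orally at 3 mg/kg in 20% PEG-HPBCD; blood drawn at 1 h intervals to 6 h, then at 24 h; haTRAP added ex vivo as agonist; aggregation read in a whole blood aggregometer, reported as percent reduction.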

Cynomolgus monkey [4] = test: Ex vivo inhibition of haTRAP-induced platelet aggregation in cynomolgus monkey at 3 mg/kg, po 24 hrs; type: functional; details: Macaca fascicularis; method in brief: as §3
Cynomolgus monkey [5] = test: Inhibition of haTRAP-induced platelet aggregation in cynomolgus monkey at 1 mg/kg, po up to 6 hrs; type: functional, organism-based; set-up: dose 1 mg/kg; details: Macaca fascicularis
Method in brief: (§4)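 Cynomolgus monkeys dosed orally at 1 mg/kg and kept conscious in chairs; blood sampled hourly up to 6 h and again at 24 h; haTRAP added to the samples to trigger aggregation, measured by whole blood aggregometry.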

Cynomolgus monkey [6] = test: Inhibition of haTRAP-induced platelet aggregation in cynomolgus monkey at 1 mg/kg, po after 24 hrs; type: functional; details: Macaca fascicularis; method in brief: as §4
[7] = Bioavailability in cynomolgus monkey at 3 mg/kg, po; type: ADME, organism-based, Macaca fascicularis; details: in vivo
[8] = Cmax in po dosed cynomolgus monkey; type: ADME, organism-based, Macaca fascicularis; set-up: route oral; details: in vivo
[9] = Half life in iv dosed cynomolgus monkey; type: ADME, organism-based, Macaca fascicularis; details: in vivo
[10] = Tmax in cynomolgus monkey; type: ADME, organism-based, Macaca fascicularis; details: in vivo
Mus musculus [11] = organism: Mus musculus; test: Effect on liver weight in mouse; type: functional, organism-based
Method in brief: (§5)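 Mouse P450 enzyme induction model run for 8 days at doses up to 100 mg/kg; end points were liver weight, liver-to-body weight ratio and spectral CYP450.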

Mus musculus [12] = organism: Mus musculus; test: Effect on liver to body weight ratio in mouse; type: functional, organism-based; method in brief: as §5
[13] = Bioavailability in cynomolgus monkey at 1 mg/kg, iv and 1.5 mg/kg, po; type: ADME, organism-based, Macaca fascicularis; details: in vivo
[14] = Half life in cynomolgus monkey at 1 mg/kg, iv and 1.5 mg/kg, po; type: ADME, organism-based, Macaca fascicularis; details: in vivo
[15] = AUC (0 to 24 hrs) in cynomolgus monkey at 1 mg/kg, iv and 1.5 mg/kg, po; type: ADME, organism-based, Macaca fascicularis; details: plasma
[16] = Cmax in cynomolgus monkey at 1 mg/kg, iv and 1.5 mg/kg, po; type: ADME, organism-based, Macaca fascicularis; details: in vivo
[17] = Tmax in cynomolgus monkey at 1 mg/kg, iv and 1.5 mg/kg, po; type: ADME, organism-based, Macaca fascicularis; details: in vivo
[18] = target: T2, Proteinase-activated receptor 1 (Homo sapiens) (UniProt P25116); test: as §1; type: cell membranes; method in brief: as §2
T2 sequence (whole entry): T1 sequence (P25116 whole entry)

Row | Compound | IC50 [1] [nM] | AUC(0-t) at 6 h [2] [ng·h/mL] | further results
1 | CCOC(=O)N1CCC[C@H]2[C@H](/C=C/c3ccc(-c4cccc(C#N)c4)cn3)[C@@H]3[C@@H](C)OC(=O)[C@@H]3C[C@@H]21 | 295 |  | 
2 | CCOC(=O)N1CCC[C@H]2[C@H](/C=C/c3ccc(-c4cccc(F)c4)cn3)[C@@H]3[C@@H](C)OC(=O)[C@@H]3C[C@@H]21 | 224 |  | 
3 | C[C@H]1OC(=O)[C@@H]2C[C@@H]3C[S+]([O-])CC[C@H]3[C@H](/C=C/c3ccc(-c4cccc(C(F)(F)F)c4)cn3)[C@H]12 (stereo in doubt) | 80 |  | 
4 | CCOC(=O)N1CC[C@@H]2[C@H](C[C@H]3C(=O)O[C@H](C)[C@H]3[C@H]2/C=C/c2ccc(-c3cccc(C(F)(F)F)c3)cn2)C1 | 11 |  | 
5 | C[C@H]1OC(=O)[C@@H]2C[C@@H]3CN(C(N)=O)CC[C@H]3[C@H](/C=C/c3ccc(-c4cccc(F)c4)cn3)[C@H]12 | 1100 |  | 
6 | CCOC(=O)N1CC[C@@H]2[C@H](C[C@H]3C(=O)O[C@H](C)[C@H]3[C@H]2/C=C/c2ccc(-c3ccccc3F)cn2)C1 | 8 | 3780 | inhibition in vivo at 3 mg/kg (Cynomolgus monkey [3]): 55%; inhibition in vivo at 3 mg/kg (Cynomolgus monkey [4]): 55%
7 | COCCOC(=O)N1CC[C@@H]2[C@H](C[C@H]3C(=O)O[C@H](C)[C@H]3[C@H]2/C=C/c2ccc(-c3cccc(F)c3)cn2)C1 | 16.5 | 88 | 
8 | C[C@H]1OC(=O)[C@@H]2C[C@@H]3COCC[C@H]3[C@H](/C=C/c3ccc(-c4cccc(F)c4)cn3)[C@H]12 | 26 | 850 | Activity (Cynomolgus monkey [5]): Active; inhibition in vivo at 1 mg/kg (Cynomolgus monkey [6]): 80%
9 | C[C@H]1OC(=O)[C@@H]2C[C@@H]3COCC[C@H]3[C@H](/C=C/c3ccc(-c4cccc(C(F)(F)F)c4)cn3)[C@H]12 | 17 | 545 | 
10 | C[C@H]1OC(=O)[C@@H]2C[C@@H]3CN(S(C)(=O)=O)CC[C@H]3[C@H](/C=C/c3ccc(-c4cccc(F)c4)cn3)[C@H]12 | 15 | 5350 | inhibition in vivo at 3 mg/kg (Cynomolgus monkey [3]): 54%; inhibition in vivo at 3 mg/kg (Cynomolgus monkey [4]): 50%
11 | C[C@H]1OC(=O)[C@@H]2C[C@@H]3COCC[C@H]3[C@H](/C=C/c3ccc(-c4cccc(Cl)c4)cn3)[C@H]12 | 19 |  | 
12 | CCOC(=O)N1CC[C@@H]2[C@H](C[C@H]3C(=O)O[C@H](C)[C@H]3[C@H]2/C=C/c2ccc(-c3ccccn3)cn2)C1 | 33.5 |  | inhibition in vivo at 3 mg/kg (Cynomolgus monkey [3]): 67%; inhibition in vivo at 3 mg/kg (Cynomolgus monkey [4]): 29%
13 | C[C@H]1OC(=O)[C@@H]2C[C@@H]3CSCC[C@H]3[C@H](/C=C/c3ccc(-c4cccc(C(F)(F)F)c4)cn3)[C@H]12 | 22 |  | 
14 | C[C@H]1OC(=O)[C@@H]2C[C@@H]3CN(C(=O)OCc4ccccc4)CC[C@H]3[C@H](/C=C/c3ccc(-c4cccc(C(F)(F)F)c4)cn3)[C@H]12 | 25 |  | 
15 | C[C@H]1OC(=O)[C@@H]2C[C@@H]3CN(C)CC[C@H]3[C@H](/C=C/c3ccc(-c4cccc(C(F)(F)F)c4)cn3)[C@H]12 | 762 |  | 
16 | CCNC(=O)N1CC[C@@H]2[C@H](C[C@H]3C(=O)O[C@H](C)[C@H]3[C@H]2/C=C/c2ccc(-c3cccc(F)c3)cn2)C1 | 18.5 | 2050 | inhibition in vivo at 3 mg/kg (Cynomolgus monkey [3]): 47%; inhibition in vivo at 3 mg/kg (Cynomolgus monkey [4]): 34%
17 | C[C@H]1OC(=O)[C@@H]2C[C@@H]3COCC[C@H]3[C@H](/C=C/c3ccc(-c4ccccc4Cl)cn3)[C@H]12 | 13 |  | 

Row | Compound | IC50 [1] [nM] | AUC(0-t) at 6 h [2] [ng·h/mL] | further results
18 | C[C@H]1OC(=O)[C@@H]2C[C@@H]3CS(=O)(=O)CC[C@H]3[C@H](/C=C/c3ccc(-c4cccc(C(F)(F)F)c4)cn3)[C@H]12 | 200 |  | 
19 | CC(C)C(=O)N1CC[C@@H]2[C@H](C[C@H]3C(=O)O[C@H](C)[C@H]3[C@H]2/C=C/c2ccc(-c3cccc(C(F)(F)F)c3)cn2)C1 | 113 |  | 
20 | C[C@H]1OC(=O)[C@@H]2C[C@@H]3C[S+]([O-])CC[C@H]3[C@H](/C=C/c3ccc(-c4cccc(C(F)(F)F)c4)cn3)[C@H]12 (single isomer, unassigned; isomer 2) | 375 |  | 
21 | C[C@H]1OC(=O)[C@@H]2C[C@@H]3CN(C(=O)C4CC4)CC[C@H]3[C@H](/C=C/c3ccc(-c4cccc(C(F)(F)F)c4)cn3)[C@H]12 | 37.5 |  | 
22 | CCOC(=O)N1CC[C@@H]2[C@H](C[C@H]3C(=O)O[C@H](C)[C@H]3[C@H]2/C=C/c2ccc(-c3cccc(F)c3)cn2)C1 | 10.5 | 2220 | Ki [1]: 4.5 nM; inhibition in vivo at 3 mg/kg (Cynomolgus monkey [3]): 100%; bioavailability [7]: 62%; Cmax [8]: 990 nM; half-life [9]: 6.2 h; Tmax [10]: 0.7 h; Activity (Mus musculus [11]): inactive; Activity (Mus musculus [12]): inactive; inhibition in vivo at 3 mg/kg (Cynomolgus monkey [4]): 70%
23 | C[C@H]1OC(=O)[C@@H]2C[C@@H]3COCC[C@H]3[C@H](/C=C/c3ccc(-c4ccccc4F)cn3)[C@H]12 | 25 | 1050 | Activity (Cynomolgus monkey [5]): Active; inhibition in vivo at 1 mg/kg (Cynomolgus monkey [6]): 55%; bioavailability [13]: 71%; half-life [14]: 8.6 h; AUC(0-t) [15]: 3700 ng·h/mL; Cmax [16]: 610 ng/mL; Tmax [17]: 1.7 h
24 | CCOC(=O)N1CCC[C@H]2[C@H](/C=C/c3ccc(-c4cccnc4)cn3)[C@@H]3[C@@H](C)OC(=O)[C@@H]3C[C@@H]21 |  |  | Activity [18]: inactive
25 | CCOC(=O)N1CCC[C@H]2[C@H](/C=C/c3ccc(-c4ccccc4C)cn3)[C@@H]3[C@@H](C)OC(=O)[C@@H]3C[C@@H]21 | 600 |  | 
26 | CCCS(=O)(=O)N1CC[C@@H]2[C@H](C[C@H]3C(=O)O[C@H](C)[C@H]3[C@H]2/C=C/c2ccc(-c3cccc(F)c3)cn2)C1 | 101 |  | 
27 | CC(=O)N1CC[C@@H]2[C@H](C[C@H]3C(=O)O[C@H](C)[C@H]3[C@H]2/C=C/c2ccc(-c3cccc(C(F)(F)F)c3)cn2)C1 | 550 |  | 
28 | C[C@H]1OC(=O)[C@@H]2C[C@@H]3CN(C(=O)C4CC4)CC[C@H]3[C@H](/C=C/c3ccc(-c4ccccc4F)cn3)[C@H]12 | 8 | 6010 | inhibition in vivo at 3 mg/kg (Cynomolgus monkey [3]): 45%; inhibition in vivo at 3 mg/kg (Cynomolgus monkey [4]): 39%
29 | C[C@H]1OC(=O)[C@@H]2C[C@@H]3COCC[C@H]3[C@H](/C=C/c3ccc(-c4cccc(F)c4F)cn3)[C@H]12 | 26 | 1190 | 
30 | C[C@H]1OC(=O)[C@@H]2C[C@@H]3CN(C(=O)C4CC4)CC[C@H]3[C@H](/C=C/c3ccc(-c4cccc(F)c4)cn3)[C@H]12 | 15.5 | 4370 | inhibition in vivo at 3 mg/kg (Cynomolgus monkey [3]): 100%; inhibition in vivo at 3 mg/kg (Cynomolgus monkey [4]): 72%
31 | C[C@H]1OC(=O)[C@@H]2C[C@@H]3COCC[C@H]3[C@H](/C=C/c3ccc(-c4cccc(Cl)c4Cl)cn3)[C@H]12 | 21 |  | 
32 | C[C@H]1OC(=O)[C@@H]2C[C@@H]3CNCC[C@H]3[C@H](/C=C/c3ccc(-c4cccc(C(F)(F)F)c4)cn3)[C@H]12 | 600 |  | 
33 | CCOC(=O)N1CCC[C@H]2[C@H](/C=C/c3ccc(-c4ccccc4F)cn3)[C@@H]3[C@@H](C)OC(=O)[C@@H]3C[C@@H]21 | 153 |  | 
